SENP6 inh – inhibitors of human SENP6 protease | Q9GZR1 | Recombinant SENP6 catalytic domain, aminoluciferin luminescence | inhibition, % at 10 µM | 330,000 tested, 1.8% active | AID 2599;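 active = inhibition above about 50% at the single tested dose, limit read from the data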;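 note: plate controls were DMSO wells with enzyme for no effect and DMSO wells lacking enzyme for full effect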
SENP8 block-1 – blocks the human protease SENP8; Q96LD8; purified SENP8, Z-RLRGG-aminoluciferin cleavage, luminescence; inhibition, % at 10 µM; 330,000 tested, 1.2% active; AID 2540; in the data active = inhibition above about 50%
SENP8 block-2 – inhibitors of human SENP8 protease; Q96LD8; recombinant SENP8, Nedd8 substrate fluorescence; inhibition, % at 20 µM; 360,000 tested, 0.64% active; AID 602440; in the data active = inhibition mostly above about 40%, no sharp cut-off; inactive = mostly below about 27%
Apaf1 inhib – blocks human Apaf-1 apoptosome activity; O14727; reconstituted apoptosome caspase-3 activity, DEVD-Rh110 fluorescence; inhibition, % at 20 µM; 330,000 tested, 0.71% active; active = inhibition of at least 40% at 20 µM;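 note: plate controls were DMSO wells for no effect and DEVD-CHO caspase inhibitor wells for full effect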
Target sequence (O14727 whole entry, looked up): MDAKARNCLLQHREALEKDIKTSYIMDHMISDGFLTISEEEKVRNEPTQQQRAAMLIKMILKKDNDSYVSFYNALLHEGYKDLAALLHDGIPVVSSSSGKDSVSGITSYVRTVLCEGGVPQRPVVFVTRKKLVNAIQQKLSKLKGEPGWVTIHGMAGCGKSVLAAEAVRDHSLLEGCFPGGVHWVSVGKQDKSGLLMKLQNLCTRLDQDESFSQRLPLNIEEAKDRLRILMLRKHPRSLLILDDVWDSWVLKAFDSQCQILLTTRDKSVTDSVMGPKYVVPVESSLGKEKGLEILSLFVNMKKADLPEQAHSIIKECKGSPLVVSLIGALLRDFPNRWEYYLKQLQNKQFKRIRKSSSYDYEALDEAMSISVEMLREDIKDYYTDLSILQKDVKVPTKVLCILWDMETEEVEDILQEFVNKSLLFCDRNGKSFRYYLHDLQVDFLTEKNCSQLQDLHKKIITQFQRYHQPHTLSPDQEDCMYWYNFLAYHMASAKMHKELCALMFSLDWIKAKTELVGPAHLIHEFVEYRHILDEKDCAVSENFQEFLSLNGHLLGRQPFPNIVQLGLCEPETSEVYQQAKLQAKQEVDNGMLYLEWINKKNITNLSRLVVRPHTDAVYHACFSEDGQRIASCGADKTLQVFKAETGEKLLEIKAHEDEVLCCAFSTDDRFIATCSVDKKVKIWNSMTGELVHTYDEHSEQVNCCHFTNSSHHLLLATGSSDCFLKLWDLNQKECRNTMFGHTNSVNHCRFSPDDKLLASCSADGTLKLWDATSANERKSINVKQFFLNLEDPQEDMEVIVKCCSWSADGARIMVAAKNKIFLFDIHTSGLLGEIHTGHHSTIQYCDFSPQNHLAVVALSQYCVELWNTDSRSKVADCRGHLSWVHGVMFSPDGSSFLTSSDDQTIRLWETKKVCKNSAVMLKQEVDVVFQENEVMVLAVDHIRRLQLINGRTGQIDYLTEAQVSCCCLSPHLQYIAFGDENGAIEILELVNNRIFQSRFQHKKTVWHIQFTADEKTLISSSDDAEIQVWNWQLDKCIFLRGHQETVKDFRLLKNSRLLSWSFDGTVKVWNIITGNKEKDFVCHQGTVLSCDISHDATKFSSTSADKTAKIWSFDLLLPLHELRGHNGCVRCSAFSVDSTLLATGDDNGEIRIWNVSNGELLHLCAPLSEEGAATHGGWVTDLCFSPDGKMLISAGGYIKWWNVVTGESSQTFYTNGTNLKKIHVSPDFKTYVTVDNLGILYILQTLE
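Assay system: Apoptosome proteins | Medium: pH 7.5 Hepes buffer with CHAPS, BSA, DTT | Also added: Cytochrome c and DEVD-Rh110 substrate | Times: 30 min plus 50 min, RT | Detection: Rhodamine 110 fluorescence at Ex 480/Em 540 nm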
SENP7 inh – blocks the human protease SENP7; Q9BQF6; inhibition, % at 5 µM; recombinant SENP7, Z-RLRGG-aminoluciferin luminescence, 40 min; 330,000 tested, 1.5% active;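 active = inhibition above about 50% at the single test dose, limit read from the data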;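 note: plate controls were DMSO with enzyme for no effect and no enzyme buffer wells for full effect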
UBC13 inh – inhibitors of human UBC13 polyubiquitin chain formation; P61088; TR-FRET; inhibition, % at 20 µM; 330,000 tested, 0.47% active; AID 485273; in the data active = inhibition above about 45%, passing the limit was not always enough; inconclusive = no clear call, values can overlap the other calls
SENP8 conf – confirmation of human SENP8 protease inhibitors; AID 488912; 6,200 tested, 40% active; Recombinant SENP8, Z-RLRGG-aminoluciferin luminescence, 60 min; inhibition, % at 12.5 µM; shares compounds with SENP7 inh;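 active = mean inhibition across replicates above about 50%, limit read from the data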
SENP6 conf – human SENP6 inhibition, confirmed | recombinant SENP6, Z-RLRGG-aminoluciferin luminescence | inhibition, % at 12.5 µM | 6,200 tested, 58% active | shares compounds with SENP7 inh | AID 488915
SENP7 conf – confirmation of human SENP7 protease inhibitors. shares compounds with SENP7 inh. recombinant SENP7, Z-RLRGG-aminoluciferin luminescence, 40 min. inhibition, % at 12.5 µM. 6,200 tested, 69% active. AID 488917
Casp3 SENP sel – selectivity test for SENP inhibitors: human caspase-3 inhibition; shares compounds with SENP7 inh; purified caspase-3, Z-DEVD-aminoluciferin luminescence, 60 min; inhibition, % at 12.5 µM; 6,200 tested, 60% active; AID 488918;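 active = mean inhibition above about 50%, limit read from the data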;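 note: plate controls were enzyme with DMSO for no effect and wells without caspase-3 for full effect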
Luc interf – luminescence interference (SENP counter-screen). shares compounds with SENP7 inh. Pre-incubated SENP8/Z-RLRGG-aminoluciferin, luciferase luminescence interference. inhibition, % at 12.5 µM. 6,200 tested, 39% active;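 active = mean inhibition above about 50% when retested at one dose, limit read from the data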;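 note: plate controls were DMSO wells with completed reaction for no effect and substrate without enzyme for full effect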
Casp3 UBC13 ctr – inhibits human caspase-3 in UBC13 counter-screen. shares compounds with UBC13 inh. Recombinant caspase-3, Caspase-Glo 3/7 luminescence, 60 min. 1,400 tested, 4% active. inhibition, % at 20 µM;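 active = mean inhibition across replicates above about 26%, limit read from the data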;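 note: plate controls were DMSO with caspase-3 for no effect and DMSO wells lacking enzyme for full effect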
UBC13 conf – human UBC13 polyubiquitin inhibition, confirmed; shares compounds with UBC13 inh; UBC13 polyubiquitination, TR-FRET, biochemical; 1,400 tested, 68% active; AID 488859; inhibition, % at 10 µM; in the data active = inhibition above about 45%; inconclusive = no clear call, values can overlap the other calls
The depositor's hits bear a star; u = inconclusive; x = not tested or not shown. Hits are enriched below; roughly 3% of the tested compounds scored in any of these assays.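 Rule for the calls, unless noted: active = mean inhibition above about 50% in the one-dose retest (limit read from the data); inactive = the rest.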

SMILES	SENP6 inh	SENP8 block-1	SENP8 block-2	Apaf1 inhib	SENP7 inh	UBC13 inh	SENP8 conf	SENP6 conf	SENP7 conf	Casp3 SENP sel	Luc interf	others
CCOC(=O)c1ccc(Nc2ccc(-c3ccc(OC)c(OC)c3)nn2)cc1	-1.6	-0.8	-89.9	-9.1	-1.6	-12.7	x	x	x	x	x
C/C(=N\NC(=O)CSCc1ccccc1Br)c1cccc([N+](=O)[O-])c1	-5.8	-4.8	17.1	-12.7	-9.2	-4.0	x	x	x	x	x
N/C(=N\OC(=O)c1ccc(Cl)c(Cl)c1)c1cccnc1	67.0*	23.9	17.0	17.7	64.2*	1.9	17.0	21.7	30.7	31.3	15.2
Cc1cccnc1NC(=O)c1sc2ccccc2c1Cl	12.0	-3.7	-22.3	-16.1	14.7	2.1	x	x	x	x	x
Fc1cccc(/C=N/Nc2ccccn2)c1	42.8	55.4*	7.8	-1.1	74.0*	2.2	51.1*	79.0*	95.3*	76.7*	35.2
CCCc1nn(C)c(C(=O)Nc2cccc(CC)c2)c1Cl	1.0	-4.3	11.6	18.3	7.0	19.1	x	x	x	x	x
Cc1cc(C(=O)CSc2nnc3ccccn23)c(C)n1-c1ccccc1	62.2*	37.4	6.0	3.1	52.4*	1.4	34.9	35.9	78.6*	79.0*	60.8*
CCCCC(NC(=O)c1ccc(C#N)cc1)C(=O)NCCC (centres undefined)	-11.6	-5.5	10.0	3.9	3.6	1.9	x	x	x	x	x
CC(=O)Cc1nsc(NC(=O)c2ccc(-c3ccccc3Cl)o2)n1	31.5	57.4*	-90.6	6.5	44.6	-0.9	82.7*	79.2*	92.1*	66.4*	66.0*
Cc1ccc(NC(=O)C(C)S)cc1 (centres undefined)	x	x	2.1	x	x	x	x	x	x	x	x
COc1ccc(/C=C/C(=O)O)cc1S(=O)(=O)NC1CCS(=O)(=O)C1 (centres undefined)	12.8	5.2	-4.3	-7.0	3.6	2.0	x	x	x	x	x
COc1cccc2sc3ccc(C#CC4(O)CCCCC4)cc3c(=O)c12	93.1*	89.4*	-320.5	20.2	87.8*	53.0*	90.9*	95.1*	99.6*	81.8*	46.2	Casp3 UBC13 ctr=90.7*;UBC13 conf=u
C=CCN1C(=O)C(CC(=O)Nc2ccc(OC)cc2)SC1=Nc1ccc(S(N)(=O)=O)cc1 (centres undefined)	2.8	1.6	12.9	-2.4	-4.4	4.2	x	x	x	x	x
Cc1ccc(C(=O)c2c3ccc(C(F)(F)F)cc3nn2CCC(N)=O)cc1	-1.2	-6.5	7.9	15.3	2.6	11.2	x	x	x	x	x
CC(=O)Nc1nc(COc2ccc3ccccc3c2)cs1	61.7*	37.2	9.8	-0.4	61.8*	-5.8	43.9	47.2	80.6*	x	36.9
CC(C)Cc1cc(C(=O)Nc2cccnc2)no1	47.6	31.5	6.2	-1.1	52.3*	-5.1	45.3	42.6	76.4*	79.1*	54.6*
COCCSc1nnc(NC(=O)c2ccco2)s1	-13.8	-7.6	-14.8	-4.4	92.4*	-3.2	-2.3	-2.8	-3.3	19.1	4.0
O=C(COC(=O)Cc1ccccc1F)NCc1ccccc1Cl	x	x	-1.5	x	x	x	x	x	x	x	x
O=C(O)CCC(=O)c1ccc2c(c1)OCCCO2	0.8	-12.2	12.2	-4.1	-1.5	-1.2	x	x	x	x	x
CN(C(=O)COC(=O)CSc1cc(Cl)ccc1Cl)c1c(N)n(Cc2ccccc2)c(=O)[nH]c1=O	-7.2	-2.0	-7.3	19.2	13.9	-3.8	x	x	x	x	x
Cc1ccc(-c2cnn(-c3cccc([N+](=O)[O-])c3)c2N)cc1	51.9*	19.9	11.3	9.4	53.1*	1.6	27.5	27.6	71.4*	37.8	2.0
COc1ccc(NC(=O)Nc2cc(C)ccn2)cc1	x	x	23.8	x	x	x	x	x	x	x	x
COCCNC(=O)CN(c1cc(Cl)ccc1OC)S(=O)(=O)c1ccc(C)c([N+](=O)[O-])c1	7.8	-2.7	0.5	5.8	-5.3	8.1	x	x	x	x	x
CCCCOc1ccc(-c2cnc3ccccc3n2)cc1	96.1*	90.9*	-407.0	-1.0	94.5*	53.7*	52.3*	64.1*	55.3*	82.7*	20.5	Casp3 UBC13 ctr=92.9*;UBC13 conf=u
CCOc1ccccc1OC(C)C(=O)Nc1ccc(S(=O)(=O)N2CCCC2)cc1 (centres undefined)	3.1	3.1	1.9	10.4	-4.8	5.6	x	x	x	x	x
SMILES	SENP6 inh	SENP8 block-1	SENP8 block-2	Apaf1 inhib	SENP7 inh	UBC13 inh	SENP8 conf	SENP6 conf	SENP7 conf	Casp3 SENP sel	Luc interf	others
CCOc1cc2c(C#N)c(N3CCNCC3)nc(N)c2c(N)n1	88.3*	36.6	-325.6	21.0	46.8	63.3*	-8.3	-4.2	-7.6	1.5	1.1	Casp3 UBC13 ctr=24.5;UBC13 conf=104.8*
COc1cc(C=O)ccc1OCc1ccccc1Br	75.3*	70.0*	15.0	16.7	66.0*	2.9	-7.9	67.8*	88.6*	69.0*	73.4*
O=C(NCc1ccccc1Cl)c1ccc2nc([C@H]3C[C@H](O)[C@@H](CO)O3)[nH]c2c1	x	x	4.1	x	x	x	x	x	x	x	x
COc1ccc(N(CC(=O)NCc2ccncc2)S(=O)(=O)c2ccc(C)c([N+](=O)[O-])c2)cc1	85.5*	-0.1	21.6	-16.9	0.9	-1.6	-1.8	-0.3	-2.2	-1.4	0.2
COc1ccc(N(CC(=O)Nc2ccc(F)cc2F)S(=O)(=O)c2c(C)nn(C)c2C)cc1	-1.5	-9.5	14.2	-1.5	8.5	-5.5	x	x	x	x	x
O=C1Nc2ccc(Br)cc2/C1=C/c1ccc(C(=O)O)cc1	14.0	-6.4	x	7.7	-0.5	-9.8	x	x	x	x	x
COc1ccc(CN2C(=O)Cc3c2nc(N)c2c(N)nc(N4CCCCC4)c(C#N)c32)cc1	60.6*	4.2	x	51.1*	-1.8	-44.5	12.1	12.5	6.7	4.2	0.4
Cc1ccc2cc(C(c3nnnn3CC3CCCO3)N3CCc4ccccc4C3)c(=O)[nH]c2c1 (centres undefined)	6.8	74.0*	-49.7	87.3*	86.3*	-19.9	6.9	10.0	0.3	-2.8	-2.8
CCOC(=O)C(C)On1c(-c2ccccc2)nc2ccc([N+](=O)[O-])cc21 (centres undefined)	84.0*	71.2*	14.6	6.6	76.5*	1.7	27.6	25.0	66.3*	58.9*	60.9*
Cc1cccc(NC(=O)CN(CC2CCCO2)C(=O)c2cc(S(=O)(=O)N(C)C)ccc2F)c1C (centres undefined)	-6.0	-7.9	2.8	7.5	-11.0	-13.0	x	x	x	x	x

Source: PubChem BioAssay
